{"data": "Experimental data gathered from unrelated publications", "note": "Compare with care: the assays were run in different laboratories."}
{"SMILES": "CO[C@]12C[C@@H](COC(=O)c3cncc(Br)c3)CN(C)[C@@H]1Cc1cn(C)c3cccc2c13", "tested on": "CNE-2", "assay": "cell growth or viability, MTT", "setting": "48 h", "quantity": "IC50", "result": "12900 nM"}
{"SMILES": "Clc1ccccc1C(c1ccccc1)(c1ccccc1)n1ccnc1", "tested on": "Cryptococcus neoformans", "assay": "microbial growth", "setting": "clinical isolate", "quantity": "MIC", "result": "4 µg/mL"}
{"SMILES": "C=CC(=O)NC1CCN(c2ncc3ncnc(Nc4ccc(Oc5ccc6c(c5)ncn6C)c(C)c4)c3n2)CC1", "tested on": "LUDLU-1", "assay": "cell growth or viability", "quantity": "EC50", "result": "6210 nM"}
{"SMILES": "CC(C)=CCCC(C)=CC=O (mixture of isomers)", "tested on": "Cryptococcus neoformans", "assay": "microbial killing, broth dilution", "setting": "clinical isolate", "quantity": "MFC", "result": "1600 µg/mL"}
{"SMILES": "Cc1c(C(=O)O)ccc2c3n(nc12)[C@@H]1[C@H](C3)N(CC2CC2)[C@@]2(C(=O)Nc3cc(Cl)ccc32)[C@H]1c1cccc(Cl)c1F", "tested on": "SW982", "assay": "cell growth or viability, resazurin", "quantity": "GI50", "result": "0.34 nM"}
{"SMILES": "Cc1nn(-c2ccccc2)c2c1C(c1c[nH]c3ccccc13)N(C(=O)c1ccncc1)N2 (stereo not shown)", "tested on": "Cryptococcus neoformans", "assay": "microbial growth", "setting": "clinical isolate", "quantity": "MIC", "result": "4 µg/mL"}
{"SMILES": "O=C(O)c1cn(C2CC2)c2cc(N3CCNCC3)c(F)cc2c1=O", "tested on": "Bacillus subtilis", "assay": "microbial growth", "system": "ATCC6051", "quantity": "MIC", "result": "2 µM"}
{"SMILES": "Nc1ccc(/C=C/C(=O)N2CCc3c(oc4c(-c5ccc(F)cc5)cc(-c5ccc(C(=O)N6CCC(F)(F)CC6)nn5)cc34)C2)cn1", "tested on": "ASPC1", "assay": "cell growth or viability, CCK-8", "setting": "72 h", "quantity": "IC50", "result": "340 nM"}
{"SMILES": "C[C@@H]1[C@H](O)[C@@H](C)/C=C/C=C/C=C/C=C/C=C/C=C/C=C/[C@H](O[C@@H]2O[C@H](C)[C@@H](O)[C@H](N)[C@@H]2O)C[C@@H]2O[C@](O)(C[C@@H](O)C[C@@H](O)[C@H](O)CC[C@@H](O)C[C@@H](O)CC(=O)O[C@H]1C)C[C@H](O)[C@H]2C(=O)O", "tested on": "Nakaseomyces glabratus", "assay": "microbial growth, broth dilution", "system": "ATCC2001", "setting": "24 h", "quantity": "MIC", "result": "4 µg/mL"}
{"SMILES": "C=C(F)C(=O)N1CCN(c2nc(OC[C@@H]3CCCN3C)nc3c2CCN(c2cccc4cccc(Cl)c24)C3)C[C@@H]1CC#N", "tested on": "NCI-H358", "assay": "cell growth or viability, ATP luminescence", "setting": "3D culture", "quantity": "IC50", "result": "3.85 nM"}
{"SMILES": "COc1ccc(C2c3c(C)nn(-c4ccccc4)c3NN2C(=O)c2ccncc2)cc1 (stereo not shown)", "tested on": "Cryptococcus neoformans", "assay": "microbial growth", "setting": "clinical isolate", "quantity": "MIC", "result": "> 100 µg/mL"}
{"SMILES": "C=CC(=O)N1CCN(c2nc(=O)n(-c3c(C)ccnc3C(C)C)c3nc(-c4c(O)cccc4F)c(F)cc23)[C@@H](C)C1", "tested on": "NCI-H358", "assay": "cell growth or viability, ATP luminescence", "quantity": "IC50", "result": "44.1 nM"}
{"SMILES": "Cc1nn(-c2ccccc2)c2c1C(c1ccco1)N(C(=O)c1ccncc1)N2 (stereo not shown)", "tested on": "Cryptococcus neoformans", "assay": "microbial growth", "setting": "clinical isolate", "quantity": "MIC", "result": "2 µg/mL"}
